Data set [1] concerns the target T1, Sodium- and chloride-dependent glycine transporter 1 (Rattus norvegicus) (UniProt P28572).
T1 sequence (whole entry): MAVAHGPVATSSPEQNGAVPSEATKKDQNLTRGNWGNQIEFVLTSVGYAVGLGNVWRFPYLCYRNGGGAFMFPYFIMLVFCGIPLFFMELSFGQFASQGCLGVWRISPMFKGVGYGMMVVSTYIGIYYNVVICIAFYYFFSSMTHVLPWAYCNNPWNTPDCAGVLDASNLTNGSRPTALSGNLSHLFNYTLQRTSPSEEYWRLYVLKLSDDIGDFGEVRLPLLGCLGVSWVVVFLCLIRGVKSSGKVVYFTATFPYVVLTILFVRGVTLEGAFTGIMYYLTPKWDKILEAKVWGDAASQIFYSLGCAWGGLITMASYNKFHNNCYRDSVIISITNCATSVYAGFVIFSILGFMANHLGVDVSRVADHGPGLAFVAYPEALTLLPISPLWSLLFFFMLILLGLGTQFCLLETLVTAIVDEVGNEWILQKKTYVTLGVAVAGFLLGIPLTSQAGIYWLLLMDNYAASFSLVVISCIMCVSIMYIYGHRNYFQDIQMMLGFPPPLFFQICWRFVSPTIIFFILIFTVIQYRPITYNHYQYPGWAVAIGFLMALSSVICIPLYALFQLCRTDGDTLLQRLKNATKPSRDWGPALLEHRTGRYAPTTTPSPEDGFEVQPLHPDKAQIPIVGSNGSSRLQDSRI
As to the kind of experiment: Binding affinity to GlyT1 in rat brain thalamus at 0.03 to 0.04 nM preincubated for 20 mins in binding buffer before compound addition measured after 30 mins by autoradiography in presence of GlyT1 inhibitor N-Me-SSR504734 relative to control. The data set is classed as tissue-based. To be noted: tested as the 125I-labelled form.

Data set [2] has as its target T1, Sodium- and chloride-dependent glycine transporter 1 (Rattus norvegicus). As to the kind of experiment: Binding affinity to GlyT1 in rat brain midbrain at 0.03 to 0.04 nM preincubated for 20 mins in binding buffer before compound addition measured after 30 mins by autoradiography in presence of 0.01 mM GlyT1 inhibitor SSR504734 relative to control. The data set is classed as tissue-based. The conditions noted are these: tested as the 125I-labelled form. A digest of the protocol: (§1)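 Rat brain sagittal sections (20 µm) preincubated 20 min at 25 °C in Tris-HCl buffer pH 7.5 (NaCl, KCl, MgCl2, CaCl2), then 30 min at 25 °C with [125I] tracer (100 kBq, 0.03–0.04 nM) plus competitor (10 µM; glycine 1 or 10 mM). Cold washes, imaging plate 3 days, ROI PSL minus background per mm². % control from ≥triplicate slices, three rats.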

The subject of data set [3] is Mus musculus. As to the kind of experiment: In vivo binding affinity to GlyT1 in ddY mouse brain hippocampus at 200 kBq, iv after 60 mins by autoradiography relative to control. The data set is classed as functional, organism-based. To be noted: tested as the 125I-labelled form. A digest of the protocol: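 Ex vivo autoradiography in mice given 200 kBq [125I]tracer i.v. and killed at 60 min. Brains were removed, frozen on dry ice and cut into 20 µm sagittal cryosections, which were exposed to an imaging plate for 7 days. Regional signal was quantified as PSL/mm² (n = 5) and compared to control by Kruskal–Wallis with Dunn's post-test.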

Data set [4] deals with Mus musculus. As to the kind of experiment: In vivo binding affinity to GlyT1 in ddY mouse brain striatum at 200 kBq, iv after 60 mins by autoradiography relative to control. The data set is classed as functional, organism-based. To be noted: tested as the 125I-labelled form.
The target of data set [5] is T1, Sodium- and chloride-dependent glycine transporter 1 (Rattus norvegicus). The data set can be described thus: Binding affinity to GlyT1 in rat brain hippocampus at 0.03 to 0.04 nM preincubated for 20 mins in binding buffer before compound addition measured after 30 mins by autoradiography in presence of GlyT1 inhibitor N-Me-SSR504734 relative to control. The data set is classed as tissue-based. The conditions noted are these: tested as the 125I-labelled form. A digest of the protocol: as §1

For data set [6] the target is unchanged. As to the kind of experiment: Binding affinity to GlyT1 in rat brain hippocampus at 0.03 to 0.04 nM preincubated for 20 mins in binding buffer before compound addition measured after 30 mins by autoradiography in presence of 0.01 mM GlyT1 inhibitor HPCP relative to control. It is filed as tissue-based. The conditions noted are these: tested as the 125I-labelled form. A digest of the protocol:
as §1

Another data set has as its system Blood. The data set can be described thus: Drug uptake in ddY mouse blood at 11.1 kBq, iv after 30 min by gamma counting. The data set is classed as ADME, organism-based. The conditions noted are these: in vivo, 0.5 h. A digest of the protocol: (§2)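 Male ddY mice (6 weeks, 30–35 g) received about 11.1 kBq [125I]tracer in 0.1 mL i.v. via tail vein. Killed at set times, organs dissected and weighed, radioactivity gamma counted. Reported as % injected dose/g tissue, mean ± SD, n = 5–6.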

A further data set relates to Intestine. The data set can be described thus: Drug uptake in ddY mouse intestine at 11.1 kBq, iv after 15 min by gamma counting. It is filed as ADME, organism-based. The conditions noted are these: in vivo. The procedure, abridged: as §2
A further data set concerns Spleen. The data set can be described thus: Drug uptake in ddY mouse spleen at 11.1 kBq, iv after 0.5 min by gamma counting. The conditions noted are these: in vivo. The data set is classed as ADME, organism-based. The procedure, abridged: (§3)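 Male ddY mice (6 weeks, 30–35 g) were given about 11.1 kBq of [125I]tracer in 0.1 mL i.v. via the tail vein. At each time point the animals were killed and organs dissected, weighed and gamma-counted. Uptake is expressed as % injected dose per gram of tissue, mean ± SD, n = 5–6.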

The subject of data set [7] is Mus musculus. The data set can be described thus: In vivo binding affinity to GlyT1 in ddY mouse brain medullary region at 33.3 kBq, iv after 30 mins in presence of nonradioactive compound 2 mg/kg, iv administered 15 mins prior to compound administration relative to control. The data set is classed as functional, Medulla of organ.
A short description of data set [8]: Metabolic stability in ddY mouse brain assessed as compound remaining at 185 kBq after 5 mins by radio-TLC. The data set is classed as ADME, tissue-based. To be noted: read-out: Stability.
A further data set relates to Stomach. As to the kind of experiment: Drug uptake in ddY mouse stomach at 11.1 kBq, iv after 30 min by gamma counting. The conditions noted are these: in vivo, 0.5 h. The data set is classed as ADME, organism-based. A digest of the protocol: as §3
The subject of another data set is Pancreas. The data set can be described thus: Drug uptake in ddY mouse pancreas at 11.1 kBq, iv after 5 min by gamma counting. The data set is classed as ADME, organism-based. To be noted: in vivo. A digest of the protocol: as §3

The text below walks through data of ChEMBL document CHEMBL1938298, “Synthesis and characterization of [¹²⁵I]2-iodo N-[(S)-{(S)-1-methylpiperidin-2-yl}(phenyl)methyl]3-trifluoromethyl-benzamide as novel imaging probe for glycine transporter 1” (Bioorg Med Chem, 2011).

Each structure is given as a SMILES string. Calls of active or inactive are those of the source. The calls are words filed in the database; no cut-off is given here.

Take `CN1CCCC[C@H]1[C@@H](NC(=O)c1cccc(C(F)(F)F)c1I)c1ccccc1`: the Activity in data set [1] stood at 25.1%; in data set [2], 28.9%; in data set [5], 45.8%; in data set [6], 55.9%. Also, the result with Mus musculus [3] and with Mus musculus [4] was inactive.

Regarding `CN1CCCC[C@H]1[C@@H](NC(=O)c1cccc(C(F)(F)F)c1[125I])c1ccccc1`, the Drug uptake with Blood was found to be 0.9 % ID/g; in the data set on Intestine it was 3.25 % ID/g; in the data set on Spleen, 0.97 % ID/g; with Stomach it was 8.66 % ID/g; in the data set with Pancreas, 6.4 % ID/g. Also, the Activity in the data set with Mus musculus [7] worked out at 53%. Further, the remaining at 5 min in data set [8] was 92%.
